Source: ChEMBL document CHEMBL1125626, “Synthesis and structure-activity relationship of new cephalosporins with amino heterocycles at C-7. Dependence of the antibacterial spectrum and beta-lactamase stability on the pKa of the C-7 heterocycle” (1991)
Converted amounts (≈) assume the structure as drawn.

Experiments:
[1] = tested on: Escherichia coli; assay: Minimum inhibitory concentration against Escherichia coli DC2 (inoculum, 10e4 cfu per spot); type: functional
How it was run: (§1)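 MIC in µg/mL, determined in Jewell and Permain growth medium with spot inoculation at 10^4 cfu per spot. P99 is described as a constitutive type I lactamase producer.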

[2] = tested on: Escherichia coli; assay: Minimum inhibitory concentration against Escherichia coli DCO (inoculum, 10e4 cfu per spot); type: functional; how it was run: as §1
[3] = tested on: Escherichia coli; assay: Minimum inhibitory concentration against Escherichia coli A8 (inoculum, 10e5 cfu per spot); type: functional
How it was run: (§2)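 MIC in µg/mL, determined in Jewell and Permain growth medium with spot inoculation at 10^5 cfu per spot.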

[4] = tested on: Enterobacter cloacae; assay: Minimum inhibitory concentration against Enterobacter cloacae A13 (inoculum, 10e5 cfu per spot); type: functional; how it was run: as §2
[5] = tested on: Enterobacter cloacae; assay: Minimum inhibitory concentration against Enterobacter cloacae P99 (inoculum, 10e4 cfu per spot); type: functional; how it was run: as §1
[6] = tested on: Klebsiella aerogenes; assay: Minimum inhibitory concentration against Klebsiella aerogenes X5L (inoculum, 10e4 cfu per spot); type: functional; how it was run: as §1
[7] = tested on: Klebsiella aerogenes; assay: Minimum inhibitory concentration against Klebsiella aerogenes X6 (inoculum, 10e4 cfu per spot); type: functional; how it was run: as §1
[8] = tested on: Klebsiella pneumoniae; assay: Minimum inhibitory concentration against Klebsiella pneumoniae A24 (inoculum, 10e5 cfu per spot); type: functional; how it was run: as §2
[9] = tested on: Proteus mirabilis; assay: Minimum inhibitory concentration against Proteus mirabilis A18 (inoculum, 10e5 cfu per spot); type: functional; how it was run: as §2
[10] = tested on: Pseudomonas aeruginosa; assay: Minimum inhibitory concentration against Pseudomonas aeruginosa A21 (inoculum, 10e5 cfu per spot); type: functional; how it was run: as §2
[11] = tested on: Staphylococcus aureus; assay: Minimum inhibitory concentration against Staphylococcus aureus A4 (inoculum, 10e5 cfu per spot); type: functional; how it was run: as §2
[12] = tested on: Staphylococcus aureus; assay: Minimum inhibitory concentration against Staphylococcus aureus A6 (inoculum, 10e5 cfu per spot); type: functional; how it was run: as §2
[13] = tested on: Streptococcus pyogenes; assay: Minimum inhibitory concentration against Streptococcus pyogenes (inoculum, 10e5 cfu per spot) A1; type: functional; how it was run: as §2
[14] = tested on: Serratia marcescens; assay: Minimum inhibitory concentration against Serratia marcescens A16 (inoculum, 10e5 cfu per spot); type: functional; how it was run: as §2
[15] = tested on: Enterobacter cloacae; assay: Minimum inhibitory concentration against Enterobacter cloacae P99 (inoculum, 10e4 cfu per spot)(type I lactamase producer); type: functional; how it was run: as §1
[16] = tested on: Escherichia coli; assay: Minimum inhibitory concentration against Escherichia coli X4 (inoculum, 10e4 cfu per spot)
[17] = tested on: Escherichia coli; assay: Minimum inhibitory concentration against Escherichia coli TEM X3 (inoculum, 10e4 cfu per spot)(TEM I type lactamase producer)

SMILES | MIC [1] [µg/mL] | MIC [2] [µg/mL] | MIC [3] [µg/mL] | MIC [4] [µg/mL] | MIC [5] [µg/mL] | MIC [6] [µg/mL] | MIC [7] [µg/mL] | MIC [8] [µg/mL] | MIC [9] [µg/mL] | MIC [10] [µg/mL] | MIC [11] [µg/mL] | MIC [12] [µg/mL] | MIC [13] [µg/mL] | MIC [14] [µg/mL] | MIC [15] [µg/mL] | MIC [16] [µg/mL] | MIC [17] [µg/mL]
CC(=O)OCC1=C(C(=O)OC(c2ccccc2)c2ccccc2)N2C(=O)[C@@H](Nc3nc4cc(C(=O)O)ccc4[nH]3)C2SC1 (stereo not given in full) | 0.25 (≈ 0.418 µM) | 8 (≈ 13.4 µM) | 16 (≈ 26.7 µM) | > 256 | 4 (≈ 6.68 µM) | > 256 | 16 (≈ 26.7 µM) | 32 (≈ 53.5 µM) | 32 (≈ 53.5 µM) | > 256 | 256 (≈ 428 µM) | 32 (≈ 53.5 µM) | 8 (≈ 13.4 µM) | > 256 | > 256 | 8 (≈ 13.4 µM) | 16 (≈ 26.7 µM)
Cn1nnnc1SCC1=C(C(=O)OC(C)(C)C)N2C(=O)[C@@H](NC3=NCCN3)C2SC1 (stereo not given in full) | – | 8 (≈ 17.7 µM) | 2 (≈ 4.42 µM) | – | 1 (≈ 2.21 µM) | 2 (≈ 4.42 µM) | 1 (≈ 2.21 µM) | 2 (≈ 4.42 µM) | > 256 | > 256 | > 256 | > 256 | 128 (≈ 283 µM) | 32 (≈ 70.7 µM) | 8 (≈ 17.7 µM) | 1 (≈ 2.21 µM) | 1 (≈ 2.21 µM)
CC(=O)OCC1=C(C(=O)OC(c2ccccc2)c2ccccc2)N2C(=O)[C@@H](Nc3nc4cscc4[nH]3)C2SC1 (stereo not given in full) | 0.06 (≈ 0.107 µM) | 1 (≈ 1.78 µM) | 8 (≈ 14.3 µM) | > 256 | 1 (≈ 1.78 µM) | 128 (≈ 228 µM) | 2 (≈ 3.57 µM) | 16 (≈ 28.5 µM) | 32 (≈ 57.1 µM) | > 256 | 32 (≈ 57.1 µM) | 4 (≈ 7.13 µM) | 2 (≈ 3.57 µM) | > 256 | > 256 | 0.5 (≈ 0.892 µM) | 4 (≈ 7.13 µM)
CC(=O)OCC1=C(C(=O)OC(C)(C)C)N2C(=O)[C@@H](Nc3nc4ccccc4n3C)C2SC1 (stereo not given in full) | 0.25 (≈ 0.545 µM) | 64 (≈ 140 µM) | 128 (≈ 279 µM) | > 256 | 64 (≈ 140 µM) | 256 (≈ 558 µM) | 256 (≈ 558 µM) | – | 32 (≈ 69.8 µM) | > 256 | > 256 | 32 (≈ 69.8 µM) | 32 (≈ 69.8 µM) | > 256 | > 256 | 32 (≈ 69.8 µM) | 64 (≈ 140 µM)
CC(=O)OCC1=C(C(=O)OC(C)(C)C)N2C(=O)[C@@H](Nc3nc4cc([N+](=O)[O-])ccc4[nH]3)C2SC1 (stereo not given in full) | 8 (≈ 16.3 µM) | 128 (≈ 261 µM) | 40 (≈ 81.7 µM) | 40 (≈ 81.7 µM) | 64 (≈ 131 µM) | > 200 | > 200 | 40 (≈ 81.7 µM) | 40 (≈ 81.7 µM) | > 200 | 200 (≈ 409 µM) | 1 (≈ 2.04 µM) | 1 (≈ 2.04 µM) | > 200 | > 200 | > 200 | > 200
CC1=C(C(=O)OC(c2ccccc2)c2ccccc2)N2C(=O)[C@@H](NC3=NCCN3C)C2SC1 (stereo not given in full) | 32 (≈ 69.2 µM) | 128 (≈ 277 µM) | 40 (≈ 86.5 µM) | > 200 | 64 (≈ 138 µM) | > 200 | 128 (≈ 277 µM) | 40 (≈ 86.5 µM) | > 200 | > 200 | > 200 | > 200 | > 200 | > 200 | 128 (≈ 277 µM) | 128 (≈ 277 µM) | 128 (≈ 277 µM)
CC1=C(C(=O)OC(C)(C)C)N2C(=O)[C@@H](Nc3nc4ccccc4n3CC(=O)OC(C)(C)C)C2SC1 (stereo not given in full) | > 256 | > 256 | > 256 | > 256 | > 256 | > 256 | > 256 | – | > 256 | > 256 | > 256 | > 256 | > 256 | > 256 | > 256 | > 256 | > 256
CC1=C(C(=O)OC(c2ccccc2)c2ccccc2)N2C(=O)[C@@H](NC3=NCC(C)N3)C2SC1 (stereo not given in full) | 4 (≈ 8.65 µM) | 8 (≈ 17.3 µM) | 128 (≈ 277 µM) | > 256 | 2 (≈ 4.32 µM) | 40 (≈ 86.5 µM) | 8 (≈ 17.3 µM) | > 256 | > 256 | > 256 | > 256 | > 256 | > 256 | > 256 | 2 (≈ 4.32 µM) | 2 (≈ 4.32 µM) | 2 (≈ 4.32 µM)
CO[C@@]1(NC2=NCCN2)C(=O)N2C(C(=O)OC(c3ccccc3)c3ccccc3)=C(C)CSC21 (stereo not given in full) | > 256 | > 256 | > 256 | > 256 | > 256 | > 256 | > 256 | > 256 | > 256 | > 256 | > 256 | > 256 | > 256 | > 256 | > 256 | > 256 | > 256
CO[C@@]1(Nc2nc3ccccc3[nH]2)C(=O)N2C(C(=O)OC(c3ccccc3)c3ccccc3)=C(COC(C)=O)CSC21 (stereo not given in full) | > 256 | > 256 | > 256 | > 256 | > 256 | > 256 | > 256 | > 256 | > 256 | > 256 | > 256 | > 256 | > 256 | > 256 | > 256 | > 256 | > 256
CC1=C(C(=O)OC(c2ccccc2)c2ccccc2)N2C(=O)[C@@H](NC3=NC(c4ccc(C#N)cc4)CN3)C2SC1 (stereo not given in full) | 2 (≈ 3.64 µM) | 2 (≈ 3.64 µM) | 4 (≈ 7.28 µM) | > 256 | 4 (≈ 7.28 µM) | 8 (≈ 14.6 µM) | 8 (≈ 14.6 µM) | 16 (≈ 29.1 µM) | > 256 | > 256 | > 256 | > 256 | 64 (≈ 116 µM) | 16 (≈ 29.1 µM) | 8 (≈ 14.6 µM) | 4 (≈ 7.28 µM) | 4 (≈ 7.28 µM)
CC1=C(C(=O)OC(c2ccccc2)c2ccccc2)N2C(=O)[C@@H](NC3=NC(C(N)=O)CN3)C2SC1 (stereo not given in full) | 2 (≈ 4.07 µM) | 8 (≈ 16.3 µM) | 32 (≈ 65.1 µM) | > 256 | 4 (≈ 8.14 µM) | 16 (≈ 32.5 µM) | 16 (≈ 32.5 µM) | 16 (≈ 32.5 µM) | > 256 | > 256 | > 256 | > 256 | > 256 | > 256 | 8 (≈ 16.3 µM) | 8 (≈ 16.3 µM) | 8 (≈ 16.3 µM)
